Data from ChEMBL document CHEMBL1130336, “Polyanion inhibitors of human immunodeficiency virus and other viruses. 6. Micelle-like anti-HIV polyanionic compounds based on a carbohydrate core” (J Med Chem, 1997).

Legend:
Vero [1] = experiment: Concentration required to cause a microscopically detectable alteration of normal Vero cell morphology; type: functional, cell-based; conditions: Chlorocebus sabaeus
Vero [2] = experiment: Concentration required to reduce parainfluenza-3 virus-inducted cytopathicity by 50% (Vero cells); type: functional, cell-based; conditions: Chlorocebus sabaeus
E6SM [3] = experiment: Concentration required to reduce herpes simplex virus-2(G) inducted cytopathicity by 50% (E6SM cells); type: functional, cell-based; conditions: Homo sapiens
Procedure, shortened: (§1)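 Virus was added in the presence of compound, and the cells were incubated until cytopathic effect was scored. The value is the concentration that reduces virus-induced CPE by 50%.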

HeLa [4] = experiment: Concentration required to reduce polio-1 virus-inducted cytopathicity by 50% (HeLa cells); type: functional, cell-based; conditions: Homo sapiens
HEL [5] = experiment: Concentration required to reduce human cytomegalo virus(AD-169) inducted cytopathicity by 50% (HEL cells); type: functional, cell-based; procedure, shortened: as §1
HeLa [6] = experiment: Concentration required to cause a microscopically detectable alteration of normal Hela cell morphology; type: functional, cell-based; conditions: Homo sapiens
Vero [7] = experiment: Concentration required to reduce Coxsackie virus-inducted cytopathicity by 50% (Vero cells); type: functional, cell-based; conditions: Chlorocebus sabaeus
E6SM [8] = experiment: Concentration required to reduce herpes simplex virus-2(Lyons) inducted cytopathicity by 50% (E6SM cells); type: functional, cell-based; conditions: Homo sapiens; procedure, shortened: as §1
E6SM [9] = experiment: Concentration required to reduce herpes simplex virus-1TK (VMW1837) inducted cytopathicity by 50% (E6SM cells); type: functional, cell-based; conditions: Homo sapiens; procedure, shortened: as §1
CEM-4 [10] = experiment: Concentration required to reduce the viability of uninfected CEM-4 cells by 50%; type: functional; conditions: Homo sapiens
Procedure, shortened: (§2)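 Cytotoxicity in uninfected CEM-4 or MT-4 cells, measured as inhibition of cell growth. The value is the concentration that lowers viability by 50%.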

Vaccinia virus = experiment: Concentration required to reduce vaccinia virus-inducted cytopathicity by 50% (E6SM cells); type: functional, organism-based, Orthopoxvirus vaccinia
MT4 [11] = experiment: Concentration required to reduce the viability of uninfected MT-4 cells by 50%; type: functional; conditions: Homo sapiens; procedure, shortened: as §2
E6SM [12] = experiment: Concentration required to reduce herpes simplex virus-2(196) inducted cytopathicity by 50% (E6SM cells); type: functional, cell-based; conditions: Homo sapiens; procedure, shortened: as §1
CEM-4 [13] = experiment: Inhibitory concentration required to inhibit HIV-induced cytopathicity in CEM-4 cells by 50%; type: functional, cell-based; conditions: Homo sapiens
Procedure, shortened: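 CEM-4 cells infected with HIV-1 (strain HTLV-III_B/LAI). The end point is 50% inhibition of HIV-induced cytopathicity.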

Vero [14] = experiment: Concentration required to reduce sindbis virus-inducted cytopathicity by 50% (Vero cells); type: functional, cell-based; conditions: Chlorocebus sabaeus
HEL [15] = experiment: Concentration required to reduce human cytomegalo virus(Davis) inducted cytopathicity by 50% (HEL cells); type: functional, cell-based; procedure, shortened: as §1
E6SM [16] = experiment: Concentration required to cause a microscopically detectable alteration of normal E6SM cell morphology; type: functional, cell-based; conditions: Homo sapiens, read-out: IC50
Procedure, shortened: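 Minimum cytotoxic concentration, read microscopically as the level that causes a detectable alteration of normal cell morphology.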

E6SM [17] = experiment: Concentration required to reduce herpes simplex virus-1TK (F) inducted cytopathicity by 50% (E6SM cells); type: functional, cell-based; conditions: Homo sapiens; procedure, shortened: as §1
MT4 [18] = experiment: Concentration required to inhibit human immunodeficiency virus-2 induced cytopathicity in MT-4 cells by 50%; type: functional, cell-based
Procedure, shortened: (§3)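 MT-4 cells infected with HIV-1 (strain HTLV-III_B/LAI) or HIV-2 (strain LAV_ROD). The end point is 50% inhibition of virus-induced cytopathicity.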

Vero [19] = experiment: Concentration required to reduce reovirus-1 inducted cytopathicity by 50% (Vero cells); type: functional, cell-based; conditions: Chlorocebus sabaeus
HeLa [20] = experiment: Concentration required to reduce vesicular stomatitis virus-inducted cytopathicity by 50% (HeLa cells); type: functional, cell-based; conditions: Homo sapiens
E6SM [21] = experiment: Concentration required to reduce herpes simplex virus-1TK (McIntyre) inducted cytopathicity by 50% (E6SM cells); type: functional, cell-based; conditions: Homo sapiens; procedure, shortened: as §1
Vero [22] = experiment: Concentration required to reduce Junin virus-inducted cytopathicity by 50% (Vero cells); type: functional, cell-based; conditions: Chlorocebus sabaeus
[23] = test system: Human immunodeficiency virus 1; experiment: Concentration required to inhibit by 50% human immunodeficiency virus-1 induced syncytium formation upon coculturing persistently HIV-infected HUT-78 cells with MOLT-4 cells; type: functional, organism-based; conditions: Human immunodeficiency virus 1, MOLT-4
Procedure, shortened: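 MOLT-4 (clone 8) cells at 1 × 10^6 cells/mL, cocultured with an equal number of persistently infected HUT-78/HIV-1 or HUT-78/HIV-2 cells across a range of compound concentrations. Giant cells were counted under the microscope after 24 h of cocultivation. The value is the concentration giving 50% inhibition of syncytium formation.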

E6SM [24] = experiment: Concentration required to reduce herpes simplex virus-1TK( B2006) inducted cytopathicity by 50% (E6SM cells); type: functional, cell-based; conditions: Homo sapiens; procedure, shortened: as §1
Vero [25] = experiment: Concentration required to reduce Tacaribe virus-inducted cytopathicity by 50% (Vero cells); type: functional, cell-based; conditions: Chlorocebus sabaeus
E6SM [26] = experiment: Concentration required to reduce herpes simplex virus-1TK (KOS) inducted cytopathicity by 50% (E6SM cells); type: functional, cell-based; conditions: Homo sapiens; procedure, shortened: as §1
Vero [27] = experiment: Concentration required to reduce forest virus-inducted cytopathicity by 50% (Vero cells); type: functional, cell-based; conditions: Chlorocebus sabaeus
[28] = test system: Human immunodeficiency virus 2; experiment: Concentration required to inhibit by 50% human immunodeficiency virus-2 induced syncytium formation upon coculturing persistently HIV-infected HUT-78 cells with MOLT-4 cells; conditions: HUT-78, MOLT-4
HeLa [29] = experiment: Concentration required to reduce Coxsackie virus-inducted cytopathicity by 50% (HeLa cells); type: functional, cell-based; conditions: Homo sapiens
HEL [30] = experiment: Concentration required to inhibit HEL cell growth by 50%; type: functional, cell-based; conditions: Homo sapiens
MT4 [31] = experiment: Concentration required to inhibit human immunodeficiency virus-1 induced cytopathicity in MT-4 cells by 50%; type: functional, cell-based; procedure, shortened: as §3

SMILES | IC50 (Vero [1]) [µM] | IC50 (Vero [2]) [µM] | IC50 (E6SM [3]) [µM] | IC50 (HeLa [4]) [µM] | IC50 (HEL [5]) [µM] | IC50 (HeLa [6]) [µM] | IC50 (Vero [7]) [µM] | IC50 (E6SM [8]) [µM] | IC50 (E6SM [9]) [µM] | CC50 (CEM-4 [10]) [µM] | CC50 (MT4 [11]) [µM] | IC50 (E6SM [12]) [µM] | IC50 (CEM-4 [13]) [µM] | IC50 (Vero [14]) [µM] | IC50 (HEL [15]) [µM] | minimum cytotoxic concentration (E6SM [16]) [µM] | IC50 (E6SM [17]) [µM] | IC50 (MT4 [18]) [µM] | IC50 (Vero [19]) [µM] | IC50 (HeLa [20]) [µM] | also measured
O=S(=O)(O)CCSCCCOC[C@H]1O[C@@H](OCCCSCCS(=O)(=O)O)[C@H](OCCCSCCS(=O)(=O)O)[C@@H](OCCCSCCS(=O)(=O)O)[C@@H]1OCCCSCCS(=O)(=O)O | > 167 | > 167 | > 333 | > 167 | > 42 | > 167 | > 167 | > 42 | > 333 | > 83.3 | > 208 | > 333 | > 83.3 | > 167 | > 333 | > 333 | > 333 | > 208 | > 167 | > 167 | IC50 (Vaccinia virus; e6sm): > 167 µM; IC50 (E6SM [21]): > 333 µM; IC50 (Vero [22]): > 42 µM; IC50 [23]: > 208 µM; IC50 (E6SM [24]): > 333 µM; IC50 (Vero [25]): > 42 µM; IC50 (E6SM [26]): > 333 µM; IC50 (Vero [27]): > 167 µM; IC50 [28]: > 208 µM; IC50 (HeLa [29]): > 167 µM; IC50 (HEL [30]): > 42 µM
O=S(=O)(O)CCSCCCOC[C@H]1O[C@@](COCCCSCCS(=O)(=O)O)(O[C@H]2O[C@H](COCCCSCCS(=O)(=O)O)[C@@H](OCCCSCCS(=O)(=O)O)[C@H](OCCCSCCS(=O)(=O)O)[C@H]2OCCCSCCS(=O)(=O)O)[C@@H](OCCCSCCS(=O)(=O)O)[C@@H]1OCCCSCCS(=O)(=O)O | > 101 | > 101 | > 101 | > 51 | > 25 | > 101 | > 101 | > 101 | > 101 | > 50.6 | > 127 | > 101 | > 50.6 | > 101 | > 25 | > 203 | > 101 | > 127 | > 101 | > 51 | IC50 (MT4 [31]): > 127 µM; IC50 (Vaccinia virus; Orthopoxvirus vaccinia, E6SM): > 101 µM; IC50 (E6SM [21]): > 101 µM; IC50 (Vero [22]): > 25 µM; IC50 [23]: > 127 µM; IC50 (E6SM [24]): > 203 µM; IC50 (Vero [25]): > 25 µM; IC50 (E6SM [26]): > 101 µM; IC50 (Vero [27]): > 101 µM; IC50 [28]: > 127 µM; IC50 (HeLa [29]): > 51 µM; IC50 (HEL [30]): > 25 µM
O=C(O)CC(SCCCOC[C@H]1O[C@@](COCCCSC(CC(=O)O)C(=O)O)(O[C@H]2O[C@H](COCCCSC(CC(=O)O)C(=O)O)[C@@H](OCCCSC(CC(=O)O)C(=O)O)[C@H](OCCCSC(CC(=O)O)C(=O)O)[C@H]2OCCCSC(CC(=O)O)C(=O)O)[C@@H](OCCCSC(CC(=O)O)C(=O)O)[C@@H]1OCCCSC(CC(=O)O)C(=O)O)C(=O)O (stereo not given in full) | > 90 | > 90 | > 181 | > 90 | > 22 | > 90 | > 90 | > 135 | > 181 | > 45.1 | > 113 | > 181 | 3.02 | > 90 | > 22 | > 181 | > 181 | 2.89 | > 90 | > 90 | IC50 (MT4 [31]): 0.18 µM; IC50 (Vaccinia virus; Orthopoxvirus vaccinia, E6SM): > 181 µM; IC50 (E6SM [21]): > 181 µM; IC50 (Vero [22]): > 22 µM; IC50 [23]: 22.6 µM; IC50 (E6SM [24]): > 181 µM; IC50 (Vero [25]): > 22 µM; IC50 (E6SM [26]): > 181 µM; IC50 (Vero [27]): > 90 µM; IC50 [28]: 22.6 µM; IC50 (HeLa [29]): > 90 µM; IC50 (HEL [30]): > 22 µM
